Test results published in publication PMC11842817 (Nature Communications, 2025).
Values joined by “and” are separate entries in the source; they are usually repeats but may differ in a detail not shown here. Equal entries are not always repeated. “Also recorded” adds a separate entry of the source.

What was measured:
SyoA/SyoB = assay: In vitro NADH/O2-driven; format: biochemical, Amycolatopsis thermoflava N1165; conditions: ~320 μM NADH; for O-demethylation by reconstituted SyoA/SyoB monooxygenase system: 1 μM SyoA, 1 μM SyoB, 1 mM substrate, 30 °C
How it was run: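 Reconstituted system of 1 µM SyoA, 1 µM His-tagged SyoB and 100 µg/mL catalase in oxygenated 50 mM Tris pH 7.5 at 30 °C. Background NADH (about 320 µM) oxidation recorded first. Started with 1 mM test compound from DMSO stock; A340 (ε 6.22 mM−1 cm−1) monitored about 10 min, then about 1 h at room temperature for full NADH use. No-P450 controls included. Products analysed by HPLC.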

SyoA [1] = biological target: T1, SyoA (Amycolatopsis thermoflava, UniProt A0AAX7FLX8); assay: In vitro H2O2-driven; format: biochemical, Amycolatopsis thermoflava N1165; conditions: 1 µM SyoA; for total turnover number (TTN): 10 mM H2O2, 60 min; for concentration of demethylated aromatic product (mean of 3 replicates): 50 mM Tris pH 7.5, 10 mM H2O2, 0.5 mM syringol; for concentration of demethylated aromatic product (mean of 3 replicates) / concentration of demethylated aromatic product (individual replicates): 0.5 mM syringaldehyde or 2 mM 4-methylsyringol, 30 °C, 60 min; for concentration of demethylated aromatic product (individual replicates): 10 mM H2O2, 0.5 mM syringol
T1 sequence (A0AAX7FLX8 1-412): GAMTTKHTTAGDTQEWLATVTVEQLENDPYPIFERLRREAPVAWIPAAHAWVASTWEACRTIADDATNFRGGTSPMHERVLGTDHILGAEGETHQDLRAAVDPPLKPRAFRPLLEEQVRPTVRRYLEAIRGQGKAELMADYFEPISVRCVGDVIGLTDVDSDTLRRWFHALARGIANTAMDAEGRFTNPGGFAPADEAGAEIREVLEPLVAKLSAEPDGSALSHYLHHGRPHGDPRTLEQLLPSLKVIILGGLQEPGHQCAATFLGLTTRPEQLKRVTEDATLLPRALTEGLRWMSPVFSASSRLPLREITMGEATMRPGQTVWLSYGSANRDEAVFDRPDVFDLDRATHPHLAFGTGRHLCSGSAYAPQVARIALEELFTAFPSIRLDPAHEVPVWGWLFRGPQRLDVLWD
How it was run: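 SyoA expressed in E. coli BL21(DE3) and purified by Ni affinity then anion exchange. Enzyme at 1 µM in 50 mM Tris pH 7.5 with 0.5–2 mM test compound (from DMSO stock), preincubated 2 min at 30 °C. Started with 10 mM H2O2 and run 60 min at 30 °C, then quenched with catalase; triplicate. Products quantified by C18 HPLC (20–95% MeCN/0.1% TFA, 254 nm) against internal-standard calibration (20–500 µM), or by GC-MS after ethyl acetate extraction.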

SyoA [2] = biological target: T1, SyoA; assay: Substrate binding affinity; set-up: species or system Amycolatopsis thermoflava N1165; conditions: 50 mM potassium phosphate pH 7.4, n = 3, hyperbolic fit
How it was run: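 SyoA at about 2–8 µM in 50 mM potassium phosphate pH 7.4 titrated with test compound from 1, 10 or 100 mM DMSO stocks (at most 10 µL per stock). Difference spectra recorded from 300–600 nm until no further shift. Peak-to-trough ΔA taken at 390−419, 500−419 or 500−570 nm depending on ligand, then fitted to a hyperbolic equation for KD; triplicate titrations.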

[3] = tested on: GcoA mutants (GcoAEE, GcoAQT, GcoAET); assay: In vitro H2O2-driven O-demethylation by I-helix mutants, HPLC; format: biochemical, Amycolatopsis thermoflava; conditions: mutation of Gln248 and/or Glu249, 20 mM H2O2
How it was run: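 GcoA mutants carried N-terminal His6-TEV tags, were expressed in E. coli BL21(DE3) and purified by Ni affinity. Reactions used 1 µM enzyme in 50 mM Tris pH 7.5 with 0.5–2 mM test compound, preincubated 2 min at 30 °C. Started with 20 mM H2O2 and run 60 min at 30 °C, then catalase-quenched; triplicate. Products quantified by C18 HPLC at 254 nm against calibration curves.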

[4] = tested on: GcoA mutants (GcoAEE, GcoAQT, GcoAET) with GcoB; assay: In vitro NADH/O2-driven; format: biochemical, Amycolatopsis thermoflava
How it was run: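 GcoA mutants at 0.5 µM with 1 µM GcoB and 100 µg/mL catalase in oxygenated 50 mM Tris pH 7.5 at 30 °C. About 320 µM NADH added first to record background oxidation. Started with 1 mM test compound; A340 followed for about 10 min, then left about 1 h at room temperature. No-P450 controls included. Products analysed by C18 HPLC at 254 nm.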

[5] = tested on: GcoA mutants (GcoAEE, GcoAQT, GcoAET); assay: UV-Vis substrate binding analysis of I-helix mutants; set-up: species or system Amycolatopsis thermoflava
[6] = tested on: SyoA mutants (SyoAEE, SyoAQT, SyoAET); assay: In vitro H2O2-driven O-demethylation by I-helix mutants, HPLC; format: biochemical, Amycolatopsis thermoflava N1165; conditions: mutation of Gln252 and/or Glu253
How it was run: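 SyoA I-helix mutants expressed in E. coli BL21(DE3) and purified by Ni affinity only. Enzyme at 1 µM in 50 mM Tris pH 7.5 with 0.5–2 mM test compound, preincubated 2 min at 30 °C. Started with 10 mM H2O2 and run 60 min at 30 °C, then catalase-quenched; triplicate. Products quantified by C18 HPLC at 254 nm with internal standard and product calibration curves.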

SyoA [7] = biological target: T1, SyoA; assay: UV-Vis spin-state shift / substrate binding analysis; set-up: species or system Amycolatopsis thermoflava N1165; conditions: ligand titrated until Soret band stopped shifting
How it was run: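 SyoA at about 3 µM in 50 mM Tris pH 7.5 received test compound in 1 µL aliquots from 100 mM DMSO stock. Spectra recorded from 600–250 nm until no further shift. Spin-state change read from the Soret band (417 nm) or the Q-bands (568 and 535 nm).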

[8] = tested on: SyoA mutants (SyoAEE, SyoAQT, SyoAET); assay: UV-Vis substrate binding analysis of I-helix mutants; set-up: species or system Amycolatopsis thermoflava N1165

| Structure (SMILES) | O-demethylation by reconstituted SyoA/SyoB monooxygenase system (SyoA/SyoB) | total turnover number (TTN) (SyoA [1]) | concentration of demethylated aromatic product (mean of 3 replicates) (SyoA [1]) [µM] | Kd (SyoA [2]) [µM] | concentration of demethylated aromatic product (individual replicates) (SyoA [1]) | also measured |
| --- | --- | --- | --- | --- | --- | --- |
| COc1cc(C=O)cc(OC)c1O [syringaldehyde] | did not O-demethylate; also recorded: no O-demethylation | 308 | 308 ± 27 | 341 ± 25 | – | – |
| COc1cc(C)cc(O)c1O [2a, 3-methoxy-5-methylbenzene-1,2-diol] | – | – | – | – | 802 µM and 822 µM and 762 µM | – |
| COc1cc(C=O)cc(O)c1O [3a, 5-hydroxyvanillin] | – | – | – | – | 332 µM and 314 µM and 279 µM | – |
| COc1cccc(O)c1O [1b, 3-methoxycatechol] | – | – | – | – | 155 µM and 125 µM and 146 µM | – |
| COc1ccccc1O [guaiacol] | – | – | – | – | – | hydrogen peroxide driven O-demethylation by mutants compared to wild type [3]: loss of peroxygenase activity; monooxygenase activity compared to wild type ([4]; GcoAEE): significant reduction in the monooxygenase activity; monooxygenase activity compared to wild type ([4]; GcoAET): significant reduction in the monooxygenase activity; monooxygenase activity compared to wild type ([4]; GcoAQT): complete loss in activity; substrate binding to mutants (UV-Vis) [5]: not drastically impacted by the mutations |
| COc1cccc(OC)c1O [syringol] | did not O-demethylate; also recorded: no O-demethylation | 142 | 142 ± 15 | 16 ± 1 | – | NADH consumption in reaction containing SyoA, SyoB and substrate (SyoA/SyoB; monitored at 340 nm): NADH was consumed; hydrogen peroxide driven O-demethylation by mutants compared to wild type [6]: loss of peroxygenase activity; substrate consumed (SyoA [1]; over 60 min, 10 mM H2O2): ~ 65%; shift to the HS (high-spin) form using the Soret band (SyoA [7]): ~ 70%; substrate binding to mutants (UV-Vis) [8]: not drastically impacted by the mutations |
